PostGolgi yeast = phenotypic screen on post-Golgi transport, primary screen | post-Golgi transport phenotypic cell assay | inhibition, % at 10 µM | actives 0.9% (n = 98,000);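 note: yeast cells grown in 1536-well plates; yeast grown about 18 h at 30C before absorbance read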
FAK inh = FAK kinase inhibitors, primary screen, biochemical; AID 727, 2007; biochemical FAK kinase activity assay; actives 0.84% (n = 97,000); inhibition, %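 (tested at 7 µM)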; in the data active = inhibition above about 19%;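 note: 0% = DMSO and 100% = reference compound high control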
Pyk2 oligo antag = antagonists of Pyk2 self-association, primary screen, Q293 cells, FERM NanoBiT luminescence, HTS; z-score (the deposit names both 25 µM and 10 µM); stronger effect = lower value; Protein-tyrosine kinase 2-beta (Homo sapiens), Q14289; actives 0.83% (n = 99,000);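 active = Z-score of -3 or lower, scaled per plate to the spread of control and sample wells; inactive = z-score above -3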;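 note: negative z-score means lost luminescence so less FERM oligomerization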
Ecoli tolC = growth inhibitors of E. coli tolC mutant, primary screen, strain BW25113 ΔtolC::kan, 384-well. OD615. growth inhibition, % at 10 µM (by protocol). actives 2.2% (n = 65,000). AID 573, 2007;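 active = growth inhibition at or above a cutoff equal to the mean over every tested compound plus 3 SD, cut at about 60% in these data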;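 note: growth measured after 20 h incubation at 37 °C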
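test system = E. coli BW25113 ΔtolC::kan bacteria | medium = LB with kanamycin 50 µg/mL | signal = OD at 615 nm | schedule = 37 °C, 20 h exposure | evaluation = % inhibition of E. coli growth | compound dosing = one dose of 10 µM final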
PostGolgi ctrl = growth inhibition of yeast control strain, primary screen, counter-screen for post-Golgi transport modulator project. inhibition, % at 10 µM. actives 5% (n = 98,000). efflux-deficient yeast background strain, growth absorbance A615, 16 h
Calb biofilm kill = clotrimazole potentiators killing Candida biofilms, primary screen, with clotrimazole, Alamar Blue | C. albicans biofilm + clotrimazole | inhibition, % at 6 µM | actives 0.14% (n = 85,000) | AID 834, 2007;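 active = inhibition above 20%; inactive = inhibition below 20%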;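 note: preformed 24 hr biofilms exposed to compound for 48 hr; 0% = biofilm without compound and 100% = blank killed by clotrimazole plus chlorhexidine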
* marks the source's active call; other numbers are inactive results; . = no result shown. Compounds with a hit are over-represented: about 6.9% of the library has one in this group of screens. Cut-off read from the data, not from the text of the source, unless noted: active = inhibition above about 30%; inactive = the rest.

SMILES	PostGolgi yeast	FAK inh	Pyk2 oligo antag	Ecoli tolC	PostGolgi ctrl	Calb biofilm kill
O=C(c1cc2nc(-c3ccco3)cc(C(F)(F)F)n2n1)N1CCN(c2ccccc2)CC1	0	2	-0.55	71*	12	6
Cc1cc(Cl)ccc1OCC(=O)N/N=C1\CCCc2ccccc21	-18	1	0.35	.	-4	.
CCOC(=O)c1c(-c2ccc(OC)cc2)csc1NC(=O)CNCc1ccco1	1	-7	-2.3	.	85*	.
CCOCCSc1nnc2nc(C)cc(C)n12	2	1	0.22	-27	-3	5
COc1ccc(C(C[N+](=O)[O-])c2c(-c3ccccc3)cc3ccccn23)cc1OC (stereo unspecified)	7	0	0.11	.	11	5
c1cncc(C2Nc3ccccc3-c3nc4ccccc4n32)c1 (stereo unspecified)	-1	1	-3.3*	.	16	6
CCNc1nc(NC(C)C)nc(Nn2cnnc2)n1	2	-5	0.26	0	8	.
CC1CCCc2sc3nc(NCc4ccco4)n4ncnc4c3c21 (stereo unspecified)	-1	4	0.92	81*	57*	1
CCOc1ccc(NC(=O)c2cc3cc4ccc(OC)cc4nc3o2)cc1	-7	13	0.53	.	2	58*
Cc1nn2c(-c3ccco3)nnc2c2ccccc12	-2	0	-0.64	38	24	7
Cc1cc(NC(=O)C2CCCCC2)nc2c1c(=O)oc1ccccc12	1	7	-0.72	76*	29	.
FC(F)(F)c1cc(-c2ccccc2)nc(NCc2cccnc2)n1	-6	10	-3.4*	.	34*	3
OC(c1ccc(Cl)cc1)c1nnc(-c2ccccc2)o1 (stereo unspecified)	5	1	-1.4	15	-10	-7
CCCCCn1c(CN2CCN(C)CC2)nc2c1c(=O)n(C)c(=O)n2C	-1	-2	.	-7	0	1
COc1ccc(OC)c(CCNC(=O)C2CCN(c3nnc(-n4cccc4)s3)CC2)c1	-1	4	.	-1	-2	3
COc1ccc(CN2CC(C(=O)NCCCN3CCOCC3)CC2=O)cc1 (stereo unspecified)	-5	3	-1.1	-26	35*	.
CCn1c2ccccc2c2nnc(SCC(N)=O)nc21	1	2	0.53	.	10	-1
COc1ccc(NC(=O)C2CCCN2S(=O)(=O)c2cccc3cccnc23)c(OC)c1 (stereo unspecified)	97*	7	.	4	95*	4
CC(=O)N1C=CN(C(C)=O)C(c2cn(C)c3ccccc23)C1c1cn(C)c2ccccc12 (stereo unspecified)	-4	.	-1.9	21	34*	3
COc1cc2c(cc1NC(=O)CN1CCN(S(=O)(=O)c3ccc(C)cc3)CC1)oc1ccccc12	17	2	0.37	.	13	.
COCCCn1c(=N)c(C(N)=S)cc2c(=O)n3cccc(C)c3nc21	.	.	.	2	.	8
O=C(CSc1nnnn1-c1ccc(Cl)cc1)Nc1cccnc1Cl	.	.	1.1	.	.	.
Cc1ccc(C(=O)Nc2nc(C(C)(C)C)cs2)s1	11	-1	-1.9	.	14	-2
CCOC(=O)c1cc(C)n(Cc2ccccc2)c1C	7	2	-1.3	19	16	5
O=C(Nc1cccc(-c2cn3cccnc3n2)c1)c1ccco1	-23	2	-0.58	-4	21	2
SMILES	PostGolgi yeast	FAK inh	Pyk2 oligo antag	Ecoli tolC	PostGolgi ctrl	Calb biofilm kill
Cc1nc(SC2CCOC2=O)c2c(C)c(C)sc2n1 (stereo unspecified)	9	4	-0.07	.	36*	.
CC(=O)c1c(C(C)=O)c(C)n(-c2nc(-c3ccc(C)c(C)c3)c(C)s2)c1C	-1	0	-0.46	.	48*	8
Oc1ccc(Cl)cc1Cc1cc(Cl)ccc1O	.	.	.	100*	.	.
CCCc1cc(C(=O)NCc2cccs2)no1	-9	-12	.	-12	0	-11
COc1ccccc1-c1cc(C(=O)N2CCc3ccccc3C2)c2ccccc2n1	1	-2	.	.	52*	.
CCCc1cc(=O)oc2cc(C)cc(O)c12	-10	-2	-2.3	.	19	6
OCCNCCCCCOc1ccc(F)cc1	8	1	0.39	-6	9	3
